According to the RNAGym collection of RNA variant scans (doi:10.1002/anie.201605470):

B1: Osa-1-4 twister ribozyme (parent)
chain: CCGCCUAACACUGCCAAUGCCGGUCCCAAGCCCGGAUAAAAGUGGAGGGGGCGG

Variants of: B1
Assay: self-cleavage, relative activity (ratio to wild type); higher = more cleavage; co-transcriptional
Procedure, shortened: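 For each read, cleavage status was taken from whether upstream sequence was present. The reads came from an Oryza sativa twister ribozyme of 54 nucleotides, whose DNA template was synthesised with 97 % wild-type base and 1 % of each other base at the 48 positions downstream of the cleavage site. The template was transcribed in vitro at 37 °C for 2 h with co-transcriptional self-cleavage, and the RNA was reverse-transcribed using a template-switching oligonucleotide, PCR-amplified and deep-sequenced. Relative activity is the fraction cleaved normalised to wild type.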

Variant	self-cleavage
CCGCCUAACACUGCCAAUGCCGGUCCCAAGCCCGGAUAACAUUGGAGGGGGCGG [A40C G42U]	0.03
CCGCCUAACACUGCCAAUGCCGGUCCCAAGCCCGGAUAACAAUGGAGGGGGCGG [A40C G42A]	0.07
CCGCCUAACACUGCCAAUGCCGGUCCCAAGCCCGGAUAACACUGGAGGGGGCGG [A40C G42C]	0.06
CCGCCUAACACUGCCAAUGCCGGUCCCAAGCCCGGAUAAGCGUGGAGGGGGCGG [A40G A41C]	0.41
CCGCCUAACACUGCCAAUGCCGGUCCCAAGCCCGGAUAAGGGUGGAGGGGGCGG [A40G A41G]	0.22
CCGCCUAACACUGCCAAUGCCGGUCCCAAGCCCGGAUAAGUGUGGAGGGGGCGG [A40G A41U]	0.91
CCGCCUAACACUGCAAAUGCCGGUCCCAAGCCCGGAUAAGAGUGGAGGGGGCGG [A40G C15A]	0.13
CCGCCUAACACUGCGAAUGCCGGUCCCAAGCCCGGAUAAGAGUGGAGGGGGCGG [A40G C15G]	0.14
CCGCCUAACACUGCUAAUGCCGGUCCCAAGCCCGGAUAAGAGUGGAGGGGGCGG [A40G C15U]	0.13
CCGCCUAACACUGCCAAUUCCGGUCCCAAGCCCGGAUAACAGUGGAGGGGGCGG [A40C G19U]	0.04
CCGCCUAACACUGCCAAUCCCGGUCCCAAGCCCGGAUAACAGUGGAGGGGGCGG [A40C G19C]	0.02
CCGCCUAACACUGCCAAUACCGGUCCCAAGCCCGGAUAACAGUGGAGGGGGCGG [A40C G19A]	0.07
CCGCCUAACACUGCCAAUGCCGGUCCCAAGCCCGGAUAACAGGGGAGGGGGCGG [A40C U43G]	0.07
CCGCCUAACACUGCCAAUGCCGGUCCCAAGCCCGGAUAACAGAGGAGGGGGCGG [A40C U43A]	0.07
CCGCCUAACACUGCCAAUGCCGGUCCCAAGCCCGGAUAACAGCGGAGGGGGCGG [A40C U43C]	0.07
CCGCCUAACACUGCCAAUGCCGGUCCCAAGCCCGGAUAACAGUGGAGGGGGCAG [A40C G53A]	0.09
CCGCCUAACACUGCCAAUGCCGGUCCCAAGCCCGGAUAACAGUGGAGGGGGCCG [A40C G53C]	0.04
CCGCCUAACACUGCCAAUGCCGGUCCCAAGCCCGGAUAACAGUGGAGGGGGCUG [A40C G53U]	0.05
CCGCCUAACACUGCCAAUGCCGGUCCCAAGCCCGGAUAACAGUGGACGGGGCGG [A40C G47C]	0.03
CCGCCUAACACUGCCAAUGCCGGUCCCAAGCCCGGAUAACAGUGGAAGGGGCGG [A40C G47A]	0.05
CCGCCUAACACUGCCAAUGCCGGUCCCAAGCCCGGAUAACAGUGGAUGGGGCGG [A40C G47U]	0.04
CCGCCUAACACUGCCAAUGCCGUUCCCAAGCCCGGAUAACAGUGGAGGGGGCGG [A40C G23U]	0.02
CCGCCUAACACUGCCAAUGCCGAUCCCAAGCCCGGAUAACAGUGGAGGGGGCGG [A40C G23A]	0.06
CCGCCUAACACUGCCAAUGCCGCUCCCAAGCCCGGAUAACAGUGGAGGGGGCGG [A40C G23C]	0.02
CCGCCUAAUACUGCCAAUGCCGGUCCCAAGCCCGGAUAAGAGUGGAGGGGGCGG [A40G C9U]	0.23

Variant	self-cleavage
CCGCCUAAAACUGCCAAUGCCGGUCCCAAGCCCGGAUAAGAGUGGAGGGGGCGG [A40G C9A]	0.09
CCGCCUAAGACUGCCAAUGCCGGUCCCAAGCCCGGAUAAGAGUGGAGGGGGCGG [A40G C9G]	0.18
CCGCCUAACACUGCCAAUGCCGGUCCCAAGCCCGGAUAACAGUGGAGGGUGCGG [A40C G50U]	0.07
CCGCCUAACACUGCCAAUGCCGGUCCCAAGCCCGGAUAACAGUGGAGGGAGCGG [A40C G50A]	0.08
CCGCCUAACACUGCCAAUGCCGGUCCCAAGCCCGGAUAACAGUGGAGGGCGCGG [A40C G50C]	0.07
CCGCCUAACACUGCCAAUGCCGGUCCCAAGCCCGGAUAACAGUGGAGGGGGGGG [A40C C52G]	0.09
CCGCCUAACACUGCCAAUGCCGGUCCCAAGCCCGGAUAACAGUGGAGGGGGUGG [A40C C52U]	0.1
CCGCCUAACACUGCCAAUGCCGGUCCCAAGCCCGGAUAACAGUGGAGGGGGAGG [A40C C52A]	0.11
CCGCCUAACACUGCCAAUGCCGGUCCCAAGCCCGGAUAAGAGUGGGGGGGGCGG [A40G A46G]	0.05
CCGCCUAACACUGCCAAUGCCGGUCCCAAGCCCGGAUAAGAGUGGCGGGGGCGG [A40G A46C]	0.06
CCGCCUAACACUGCCAAUGCCGGUCCCAAGCCCGGAUAAGAGUGGUGGGGGCGG [A40G A46U]	0.08
CCGCCUAACACUGCCAAUGCCGGUCCCAAGCCCGGAUAACAGUGGAGUGGGCGG [A40C G48U]	0.03
CCGCCUAACACUGCCAAUGCCGGUCCCAAGCCCGGAUAACAGUGGAGAGGGCGG [A40C G48A]	0.02
CCGCCUAACACUGCCAAUGCCGGUCCCAAGCCCGGAUAACAGUGGAGCGGGCGG [A40C G48C]	0.02
CCGCCUAACACUGCCAAUGCCGGUCCCAAGCCCGGACAACAGUGGAGGGGGCGG [A40C U37C]	0.07
CCGCCUAACACUGCCAAUGCCGGUCCCAAGCCCGGAGAACAGUGGAGGGGGCGG [A40C U37G]	0.12
CCGCCUAACACUGCCAAUGCCGGUCCCAAGCCCGGAAAACAGUGGAGGGGGCGG [A40C U37A]	0.07
CCGCCUAACACUCCCAAUGCCGGUCCCAAGCCCGGAUAACAGUGGAGGGGGCGG [A40C G13C]	0.01
CCGCCUAACACUUCCAAUGCCGGUCCCAAGCCCGGAUAACAGUGGAGGGGGCGG [A40C G13U]	0.01
CCGCCUAACACUACCAAUGCCGGUCCCAAGCCCGGAUAACAGUGGAGGGGGCGG [A40C G13A]	0.03
CCGCCUAACACUGCCAAUGCCGGUCCCAAGCCCGGAUAACAGUGCAGGGGGCGG [A40C G45C]	0.03
CCGCCUAACACUGCCAAUGCCGGUCCCAAGCCCGGAUAACAGUGAAGGGGGCGG [A40C G45A]	0.04
CCGCCUAACACUGCCAAUGCCGGUCCCAAGCCCGGAUAACAGUGUAGGGGGCGG [A40C G45U]	0.03
CCGCCUAACACUGCCAAUGCCUGUCCCAAGCCCGGAUAACAGUGGAGGGGGCGG [A40C G22U]	0.07
CCGCCUAACACUGCCAAUGCCAGUCCCAAGCCCGGAUAACAGUGGAGGGGGCGG [A40C G22A]	0.09

Variant	self-cleavage
CCGCCUAACACUGCCAAUGCCCGUCCCAAGCCCGGAUAACAGUGGAGGGGGCGG [A40C G22C]	0.02
CCGCCUAACACUGCCAAUGCCGGUCCCAAGCCCGGAUAACAGUGGAGGGGACGG [A40C G51A]	0.06
CCGCCUAACACUGCCAAUGCCGGUCCCAAGCCCGGAUAACAGUGGAGGGGUCGG [A40C G51U]	0.06
CCGCCUAACACUGCCAAUGCCGGUCCCAAGCCCGGAUAACAGUGGAGGGGCCGG [A40C G51C]	0.04
CCGCCUAACACUGCCAAUGCCGGUCCCAAGCCCGGAUAACAGUGGAGGCGGCGG [A40C G49C]	0.02
CCGCCUAACACUGCCAAUGCCGGUCCCAAGCCCGGAUAACAGUGGAGGAGGCGG [A40C G49A]	0.04
CCGCCUAACACUGCCAAUGCCGGUCCCAAGCCCGGAUAACAGUGGAGGUGGCGG [A40C G49U]	0.03
CCGCCUAGCACUGCCAAUGCCGGUCCCAAGCCCGGAUAAGAGUGGAGGGGGCGG [A40G A8G]	0.18
CCGCCUACCACUGCCAAUGCCGGUCCCAAGCCCGGAUAAGAGUGGAGGGGGCGG [A40G A8C]	0.06
CCGCCUAUCACUGCCAAUGCCGGUCCCAAGCCCGGAUAAGAGUGGAGGGGGCGG [A40G A8U]	0.11
CCGCCUAACACUGACAAUGCCGGUCCCAAGCCCGGAUAAGAGUGGAGGGGGCGG [A40G C14A]	0.4
CCGCCUAACACUGUCAAUGCCGGUCCCAAGCCCGGAUAAGAGUGGAGGGGGCGG [A40G C14U]	0.2
CCGCCUAACACUGGCAAUGCCGGUCCCAAGCCCGGAUAAGAGUGGAGGGGGCGG [A40G C14G]	0.11
CCGCCUAACACUGCCAAUGCCGGUCCCAAGCCCGGAUAAGAGUGGAGGGGGCGG [A40G]	0.91
CCGCCUAACACUGCCAAUGCCGGUCCCAAGCCCGAAUAACAGUGGAGGGGGCGG [A40C G35A]	0.08
CCGCCUAACACUGCCAAUGCCGGUCCCAAGCCCGUAUAACAGUGGAGGGGGCGG [A40C G35U]	0.08
CCGCCUAACACUGCCAAUGCCGGUCCCAAGCCCGCAUAACAGUGGAGGGGGCGG [A40C G35C]	0.05
CCGCCUAACACUGCCAAUGCCGGUCCCAAGCCCGGAUAACAGUGGAGGGGGCGU [A40C G54U]	0.12
CCGCCUAACACUGCCAAUGCCGGUCCCAAGCCCGGAUAACAGUGGAGGGGGCGA [A40C G54A]	0.09
CCGCCUAACACUGCCAAUGCCGGUCCCAAGCCCGGAUAACAGUGGAGGGGGCGC [A40C G54C]	0.07
CCGCCUAACACUGCCAAAGCCGGUCCCAAGCCCGGAUAACAGUGGAGGGGGCGG [A40C U18A]	0.07
CCGCCUAACACUGCCAAGGCCGGUCCCAAGCCCGGAUAACAGUGGAGGGGGCGG [A40C U18G]	0.09
CCGCCUAACACUGCCAACGCCGGUCCCAAGCCCGGAUAACAGUGGAGGGGGCGG [A40C U18C]	0.08
CCGCCUAACACCGCCAAUGCCGGUCCCAAGCCCGGAUAACAGUGGAGGGGGCGG [A40C U12C]	0.07
CCGCCUAACACGGCCAAUGCCGGUCCCAAGCCCGGAUAACAGUGGAGGGGGCGG [A40C U12G]	0.47

Variant	self-cleavage
CCGCCUAACACAGCCAAUGCCGGUCCCAAGCCCGGAUAACAGUGGAGGGGGCGG [A40C U12A]	0.5
CCGCCUAACACUGCCAAUGCCGGUCCCAAUCCCGGAUAACAGUGGAGGGGGCGG [A40C G30U]	0.01
CCGCCUAACACUGCCAAUGCCGGUCCCAAACCCGGAUAACAGUGGAGGGGGCGG [A40C G30A]	0.02
CCGCCUAACACUGCCAAUGCCGGUCCCAACCCCGGAUAACAGUGGAGGGGGCGG [A40C G30C]	0.02
CCGCCUAACACUGCCAAUGCCGGUCCCAAGCCCGGAUAACAGUAGAGGGGGCGG [A40C G44A]	0.09
CCGCCUAACACUGCCAAUGCCGGUCCCAAGCCCGGAUAACAGUUGAGGGGGCGG [A40C G44U]	0.06
CCGCCUAACACUGCCAAUGCCGGUCCCAAGCCCGGAUAACAGUCGAGGGGGCGG [A40C G44C]	0.09
CCGCCUAACACUGCCAAUGUCGGUCCCAAGCCCGGAUAAGAGUGGAGGGGGCGG [A40G C20U]	0.91
CCGCCUAACACUGCCAAUGACGGUCCCAAGCCCGGAUAAGAGUGGAGGGGGCGG [A40G C20A]	0.78
CCGCCUAACACUGCCAAUGGCGGUCCCAAGCCCGGAUAAGAGUGGAGGGGGCGG [A40G C20G]	0.1
CCGCCUAACAGUGCCAAUGCCGGUCCCAAGCCCGGAUAAGAGUGGAGGGGGCGG [A40G C11G]	0.13
CCGCCUAACAUUGCCAAUGCCGGUCCCAAGCCCGGAUAAGAGUGGAGGGGGCGG [A40G C11U]	0.32
CCGCCUAACAAUGCCAAUGCCGGUCCCAAGCCCGGAUAAGAGUGGAGGGGGCGG [A40G C11A]	0.14
CCGCCUAACACUGCCAAUGCCGGACCCAAGCCCGGAUAACAGUGGAGGGGGCGG [A40C U24A]	0.04
CCGCCUAACACUGCCAAUGCCGGCCCCAAGCCCGGAUAACAGUGGAGGGGGCGG [A40C U24C]	0.03
CCGCCUAACACUGCCAAUGCCGGGCCCAAGCCCGGAUAACAGUGGAGGGGGCGG [A40C U24G]	0.01
CCGCCUGACACUGCCAAUGCCGGUCCCAAGCCCGGAUAAGAGUGGAGGGGGCGG [A40G A7G]	0.35
CCGCCUCACACUGCCAAUGCCGGUCCCAAGCCCGGAUAAGAGUGGAGGGGGCGG [A40G A7C]	0.05
CCGCCUUACACUGCCAAUGCCGGUCCCAAGCCCGGAUAAGAGUGGAGGGGGCGG [A40G A7U]	0.08
CCGCCUAACACUGCCAAUGCCGGUCCCAAGCCCAGAUAACAGUGGAGGGGGCGG [A40C G34A]	0.06
CCGCCUAACACUGCCAAUGCCGGUCCCAAGCCCCGAUAACAGUGGAGGGGGCGG [A40C G34C]	0.06
CCGCCUAACACUGCCAAUGCCGGUCCCAAGCCCUGAUAACAGUGGAGGGGGCGG [A40C G34U]	0.05
